The record followed here is ChEMBL document CHEMBL1124187, “Nucleosides. 150. Synthesis and some biological properties of 5-monofluoromethyl, 5-difluoromethyl, and 5-trifluoromethyl derivatives of 2'-deoxyuridine and 2'-deoxy-2'-fluoro-beta-D-arabinofuranosyluracil” (1988).

One test deals with HL-60. Description: Growth inhibition against HL-60 after 24 hours incubation period. The format is functional. Particulars: Homo sapiens, HL-60, 24 h; read-out: ID50 (the source's name). An outline of the steps: (§1)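 HL-60 cell growth inhibition; ID50 derived from six concentrations of each nucleoside using the median-effect equation and plot.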
Turning to `Cc1cn([C@@H]2O[C@H](CO)[C@@H](O)[C@@H]2F)c(=O)[nH]c1=O` [5-METHYL-2'-FLUOROARAURACIL], the IC50 turned out to be 136 µM.
As to `O=c1[nH]c(=O)n([C@H]2C[C@H](O)[C@@H](CO)O2)cc1C(F)F`, the IC50 was found to be 4 µM.
The same measure, in the same setting: to `CC(=O)OC[C@H]1O[C@@H](n2cc(CF)c(=O)[nH]c2=O)C[C@@H]1OC(C)=O` belongs 3470 µM; to `CC(=O)OC[C@H]1O[C@@H](n2cc(C)c(=O)[nH]c2=O)[C@@H](F)[C@@H]1OC(C)=O`, greater than 1000 µM.
Same read-out and setting: to `O=c1[nH]c(=O)n([C@@H]2O[C@H](CO)[C@@H](O)[C@@H]2F)cc1C(F)(F)F` belongs 304 µM; to `CC(=O)OC[C@H]1O[C@@H](n2cc(CF)c(=O)[nH]c2=O)[C@@H](F)[C@@H]1OC(C)=O`, 860 µM.

The next test relates to HL-60. Kind of test: Growth inhibition against HL-60 after 48 hours incubation period. As to conditions: Homo sapiens, HL-60, 48 h; read-out: ID50 (the source's name). It counts as functional. In outline:
as §1
As for `Cc1cn([C@@H]2O[C@H](CO)[C@@H](O)[C@@H]2F)c(=O)[nH]c1=O` [5-METHYL-2'-FLUOROARAURACIL], the IC50 is 51 µM.
For `O=c1[nH]c(=O)n([C@H]2C[C@H](O)[C@@H](CO)O2)cc1C(F)F`, the IC50 came to 1.25 µM.
The same measure, in the same setting: to `CC(=O)OC[C@H]1O[C@@H](n2cc(CF)c(=O)[nH]c2=O)C[C@@H]1OC(C)=O` belongs 976 µM.
As to `CC(=O)OC[C@H]1O[C@@H](n2cc(C(F)F)c(=O)[nH]c2=O)[C@@H](F)[C@@H]1OC(C)=O`, the IC50 was determined as 83 µM.
For `CC(=O)OC[C@H]1O[C@@H](n2cc(C)c(=O)[nH]c2=O)[C@@H](F)[C@@H]1OC(C)=O`, the IC50 is 209 µM.
The same measure, in the same setting: to `O=c1[nH]c(=O)n([C@@H]2O[C@H](CO)[C@@H](O)[C@@H]2F)cc1C(F)(F)F` belongs 29 µM; to `CC(=O)OC[C@H]1O[C@@H](n2cc(CF)c(=O)[nH]c2=O)[C@@H](F)[C@@H]1OC(C)=O`, 500 µM.

The subject of another test is HL-60. Description: Growth inhibition against HL-60 after 72 hours incubation period. It counts as functional. As to conditions: Homo sapiens, HL-60, 72 h; read-out: ID50 (the source's name). An outline of the steps: as §1
Turning to `Cc1cn([C@@H]2O[C@H](CO)[C@@H](O)[C@@H]2F)c(=O)[nH]c1=O` [5-METHYL-2'-FLUOROARAURACIL], the IC50 worked out at 25 µM.
`O=c1[nH]c(=O)n([C@H]2C[C@H](O)[C@@H](CO)O2)cc1C(F)F`: the IC50 is 0.12 µM.
Still for that read-out and setting: to `CC(=O)OC[C@H]1O[C@@H](n2cc(CF)c(=O)[nH]c2=O)C[C@@H]1OC(C)=O` belongs 324 µM; to `CC(=O)OC[C@H]1O[C@@H](n2cc(C(F)F)c(=O)[nH]c2=O)[C@@H](F)[C@@H]1OC(C)=O`, 40 µM; to `CC(=O)OC[C@H]1O[C@@H](n2cc(C)c(=O)[nH]c2=O)[C@@H](F)[C@@H]1OC(C)=O`, 119 µM.
Same read-out and setting: to `O=c1[nH]c(=O)n([C@@H]2O[C@H](CO)[C@@H](O)[C@@H]2F)cc1C(F)(F)F` belongs 17 µM; to `CC(=O)OC[C@H]1O[C@@H](n2cc(CF)c(=O)[nH]c2=O)[C@@H](F)[C@@H]1OC(C)=O`, 312 µM.

The subject of another test is HL-60. Kind of test: The compound was tested for [3H]TdR incorporation into DNA in HL-60 cells. The format is functional. Particulars: Homo sapiens, HL-60, 30 min; read-out: ID50 (the source's name). An outline of the steps:
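HL-60 cells labelled with [methyl-3H]TDR (1 µCi, 0.02 µM) for 30 min, then label incorporated into DNA measured. ID50 derived from six nucleoside concentrations using the median-effect equation and plot.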
Consider `Cc1cn([C@@H]2O[C@H](CO)[C@@H](O)[C@@H]2F)c(=O)[nH]c1=O` [5-METHYL-2'-FLUOROARAURACIL], for which the IC50 worked out at 20 µM.
Same read-out and setting: to `O=c1[nH]c(=O)n([C@H]2C[C@H](O)[C@@H](CO)O2)cc1C(F)F` belongs 5.1 µM; to `O=c1[nH]c(=O)n([C@@H]2O[C@H](CO)[C@@H](O)[C@@H]2F)cc1C(F)(F)F`, greater than 1000 µM.

A further test deals with Human alphaherpesvirus 2. Description: Effective dose required for antiherpes activity against HSV-2(G) strain. It counts as functional. As to conditions: read-out: ED50 (the source's name).
Consider `Cc1cn([C@@H]2O[C@H](CO)[C@@H](O)[C@@H]2F)c(=O)[nH]c1=O` [5-METHYL-2'-FLUOROARAURACIL], for which the EC50 was 70 nM.
As to `O=c1[nH]c(=O)n([C@H]2C[C@H](O)[C@@H](CO)O2)cc1C(F)F`, the EC50 came out at 1170 nM.
Consider `CC(=O)OC[C@H]1O[C@@H](n2cc(CF)c(=O)[nH]c2=O)C[C@@H]1OC(C)=O`, for which the EC50 is greater than 100000 nM.
In the case of `CC(=O)OC[C@H]1O[C@@H](n2cc(C(F)F)c(=O)[nH]c2=O)[C@@H](F)[C@@H]1OC(C)=O`, the EC50 was determined as 2160 nM.
Consider `CC(=O)OC[C@H]1O[C@@H](n2cc(C)c(=O)[nH]c2=O)[C@@H](F)[C@@H]1OC(C)=O`, for which the EC50 is 1230 nM.
On the same count and under the same terms, to `O=c1[nH]c(=O)n([C@@H]2O[C@H](CO)[C@@H](O)[C@@H]2F)cc1C(F)(F)F` belongs 1700 nM.
In the case of `CC(=O)OC[C@H]1O[C@@H](n2cc(CF)c(=O)[nH]c2=O)[C@@H](F)[C@@H]1OC(C)=O`, the EC50 was found to be 5190 nM.

A further test relates to Human alphaherpesvirus 1. Description: Effective dose required for antiherpes activity against HSV-1(F) strain. The format is functional. As to conditions: read-out: ED50 (the source's name).
As to `Cc1cn([C@@H]2O[C@H](CO)[C@@H](O)[C@@H]2F)c(=O)[nH]c1=O` [5-METHYL-2'-FLUOROARAURACIL], the EC50 is 70 nM.
Still for that read-out and setting: to `O=c1[nH]c(=O)n([C@H]2C[C@H](O)[C@@H](CO)O2)cc1C(F)F` belongs 800 nM; to `CC(=O)OC[C@H]1O[C@@H](n2cc(CF)c(=O)[nH]c2=O)C[C@@H]1OC(C)=O`, greater than 100000 nM.
The same measure, in the same setting: to `CC(=O)OC[C@H]1O[C@@H](n2cc(C(F)F)c(=O)[nH]c2=O)[C@@H](F)[C@@H]1OC(C)=O` belongs 710 nM; to `CC(=O)OC[C@H]1O[C@@H](n2cc(C)c(=O)[nH]c2=O)[C@@H](F)[C@@H]1OC(C)=O`, 440 nM.
Turning to `O=c1[nH]c(=O)n([C@@H]2O[C@H](CO)[C@@H](O)[C@@H]2F)cc1C(F)(F)F`, the EC50 amounted to 830 nM.
Regarding `CC(=O)OC[C@H]1O[C@@H](n2cc(CF)c(=O)[nH]c2=O)[C@@H](F)[C@@H]1OC(C)=O`, the EC50 came to 2430 nM.

For another test, the target named is Thymidylate synthase (Mus musculus) (UniProt P07607). Kind of test: The compound was tested for inhibition of thymidylate synthase (TS) in L1210 cells. It counts as cell-based.
Thymidylate synthase (Mus musculus), sequence (P07607 whole entry, looked up): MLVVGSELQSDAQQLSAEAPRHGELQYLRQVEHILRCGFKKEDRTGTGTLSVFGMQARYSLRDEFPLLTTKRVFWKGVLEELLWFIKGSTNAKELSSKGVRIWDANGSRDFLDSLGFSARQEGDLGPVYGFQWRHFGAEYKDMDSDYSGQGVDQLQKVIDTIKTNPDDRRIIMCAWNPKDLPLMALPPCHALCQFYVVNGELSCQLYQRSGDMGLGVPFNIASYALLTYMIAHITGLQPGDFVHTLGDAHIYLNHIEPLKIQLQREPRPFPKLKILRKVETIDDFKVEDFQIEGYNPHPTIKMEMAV
Settings: not given
An outline of the steps: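 In situ thymidylate synthase activity in intact L1210 cells, measured as tritium released from [5-3H]UDR. Reported as ID50.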
On to `O=c1[nH]c(=O)n([C@H]2C[C@H](O)[C@@H](CO)O2)cc1CO`, for which the ID50 is greater than 1000 µM.
Still for that read-out and setting: to `O=Cc1cn([C@@H]2O[C@H](CO)[C@@H](O)[C@@H]2F)c(=O)[nH]c1=O` belongs greater than 1000 µM; to `Cc1cn([C@@H]2O[C@H](CO)[C@@H](O)[C@@H]2F)c(=O)[nH]c1=O` [5-METHYL-2'-FLUOROARAURACIL], greater than 1000 µM; to `O=c1[nH]c(=O)n([C@H]2C[C@H](O)[C@@H](CO)O2)cc1C(F)F`, 0.063 µM.
Compound `O=c1[nH]c(=O)n([C@@H]2O[C@H](CO)[C@@H](O)[C@@H]2F)cc1C(F)(F)F` had an ID50 of 14 µM.

The species named for another test is Homo sapiens. Description: Growth inhibition against HL-60 after 24 hr incubation period. The format is functional.
Settings: not given
In outline:
as §1
With `CC(=O)OC[C@H]1O[C@@H](n2cc(C(F)F)c(=O)[nH]c2=O)[C@@H](F)[C@@H]1OC(C)=O`, the ID50 is 257 µM.
